From PMC13031150 (Acta Pharmaceutica Sinica. B, 2025)

What was measured:
KBM5-T315I cells [1] = test: CCK-8 cell viability assay, including SynergyFinder synergy analysis; assay type: cell-based, human
Summary of the method: (§1)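 Viability was read by CCK-8. […] A second test compound, 0–80 μmol/L alone or with a TKI, was given for 12 h. δ-scores came from SynergyFinder: >10 synergy, <−10 antagonism. SEM, n = 3.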

KBM5 cells = test: as above; assay type: cell-based, human; conditions: NG52 combined with imatinib, KBM5, 24 h, CCK-8, SynergyFinder
Summary of the method: as §1

VCP-KD-KBM5-T315I cells = test: CCK-8 cell viability with synergy analysis in VCP-knockdown cells; assay type: cell-based, human; conditions: NG52 combined with imatinib, 24 h
Summary of the method: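 Viability was read by CCK-8, and δ-scores were computed in SynergyFinder (>10 synergy, <−10 antagonism).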

KBM5-T315I cells [2] = test: LDH / lactate production; assay type: cell-based, human; conditions: NG52 6.25–50 μmol/L, 24 h
[3] = test system: VCP phosphorylation in KBM5-T315I cells; test: VCP phosphorylation in cells; assay type: cell-based, human; conditions: 50 μmol/L NG52, 24 h
Summary of the method: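 KBM5-T315I cells were treated 24 h with test compound. Lysates were immunoprecipitated with anti-VCP antibody and immunoblotted with a pan-phospho-Ser/Thr antibody.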

KBM5-T315I cells [4] = test: Autophagy readouts; assay type: cell-based, human
BCR-ABL = BCR-ABL protein level by Western blot; assay type: cell-based, human; conditions: KBM5-T315I, NG52 0–50 μmol/L, 24 h, dose-dependent
KBM5-T315I xenograft = test: Subcutaneous KBM5-T315I xenograft in NOD/SCID mice; assay type: in vivo, mouse; conditions: CPU-216 20 mg/kg, NG52 100 mg/kg
[5] = test system: KBM5-T315I-PGK1-KD, PGK1-OE and PGK1-T378P cells; test: CCK-8 cell viability in PGK1-modified KBM5-T315I cells; assay type: cell-based, human; conditions: KBM5-T315I-PGK1-KD versus KBM5-T315I, 24 h
Summary of the method: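 KBM5-T315I lines were empty-vector (NC), PGK1-overexpressing (OE), shPGK1 knockdown (KD), or KD re-transfected with PGK1-WT or PGK1-T378P cDNA. […] WT, OE, KD and T378P cells received test compound 0–80 μmol/L for […]. Viability was read by CCK-8; SEM, n = 3.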

[6] = test system: KBM5-T315I cells-bearing NOD/SCID mice; test: Tail-vein KBM5-T315I leukemia model in NOD/SCID mice; assay type: in vivo, mouse; conditions: single agent: imatinib 100 mg/kg, CPU-216 20 mg/kg
Summary of the method: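 Female NOD/SCID mice aged 4–6 weeks received sublethal irradiation (1.8 Gy), then KBM5-T315I cells by tail vein within 24 h. After 7 days of engraftment, dosing was on alternate days for 4 weeks, with saline as vehicle. Peripheral-blood human CD45⁺ cells were measured by flow cytometry, along with spleen weight and Kaplan–Meier survival. SEM, n ≥ 3.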

[7] = KBM5-T315I, Western blot, NG52 dose-dependent, CPU-216 0–6 μmol/L, 0–12 h

## CC(C)n1cnc2c(Nc3cccc(Cl)c3)nc(NCCO)nc21 [NG52]
KBM5-T315I cells [1]; 0–400 μmol/L, 24 h, CCK-8
  Inhibitory effect on cell viability, KBM5-T315I versus KBM5: better inhibitory effect on KBM5-T315I
KBM5-T315I cells [1]; NG52 combined with imatinib, KBM5-T315I pretreated with 3 μmol/L PKM2-IN-1
  Synergy score: 15.16
KBM5-T315I cells [1]; NG52 combined with imatinib, NC (empty vector control) KBM5-T315I cells, 24 h
  Synergy score (δ-score): 15.66
KBM5-T315I cells [1]; NG52 combined with ponatinib, KBM5-T315I, 24 h, CCK-8, SynergyFinder
  Synergy score (δ-score): 10.11
KBM5 cells
  Synergy score (δ-score): −7.32
VCP-KD-KBM5-T315I cells
  Synergy score (δ-score): 7.57
KBM5-T315I cells [2]
  Effect on LDH levels: no significant effect
[3]
  VCP phosphorylation levels: reduction
KBM5-T315I cells [4]; KBM5-T315I transfected with GFP-LC3B
  Formation of LC3 puncta: promote
KBM5-T315I cells [4]; KBM5-T315I, NG52 50 μmol/L with 10 μmol/L MG132, 24 h
  Beclin 1 ubiquitination: decreased
KBM5-T315I cells [4]; [7]
  Beclin 1 expression and LC3B-II/LC3B-I ratio: increased
  SQSTM1 expression: reducing
KBM5-T315I cells [4]; KBM5-T315I, NG52 50 μmol/L, CPU-216 6 μmol/L
  Autophagic vesicles (transmission electron microscopy): marked increase
BCR-ABL
  BCR-ABL expression: reduced
KBM5-T315I xenograft; imatinib 100 mg/kg
  LC3B-II expression in tumor (immunofluorescence): increased
  SQSTM1 expression in tumor (immunofluorescence): decreased
  Tumor proliferation (Ki-67 staining): significantly reduced
KBM5-T315I xenograft; intragastric every 48 h, 21 days
  Tumor volume: reduce

## CC1=C(CSC(=S)N2CCCCC2)C(=O)c2ccccc2C1=O [PKM2-IN-1]
KBM5-T315I cells [1]; 3 μmol/L, 24 h, CCK-8, KBM5-T315I
  Effect on proliferation: did not affect
KBM5-T315I cells [1]; PKM2-IN-1 combined with imatinib, KBM5-T315I
  Synergy score: −4.49

## Cc1ccc(NC(=O)c2ccc(CN3CCN(C)CC3)cc2)cc1Nc1nccc(-c2cccnc2)n1 [imatinib]
[5]
  Sensitivity of PGK1-knockdown cells to the TKI: increased sensitivity
[6]
  Reduction of proportion of cells in the blood (HuCD45): less pronounced
  Splenomegaly: alleviated

## Cc1ccc(C(=O)Nc2ccc(CN3CCN(C)CC3)c(C(F)(F)F)c2)cc1C#Cc1cnc2cccnn12 [ponatinib]
[5]
  Sensitivity of PGK1-knockdown cells to the TKI: increased sensitivity
